Data taken from ChEMBL document CHEMBL1149206, “P1 and P3 optimization of novel bicycloproline P2 bearing tetrapeptidyl alpha-ketoamide based HCV protease inhibitors” (Bioorg Med Chem Lett, 2004).
Calls of active or inactive are those of the source. The calls are words filed in the database; no cut-off is given here.

Assays:
[1] = target: Kallikrein-1 (Homo sapiens) (UniProt P06870); experiment: Inhibitory activity against kallikrein at 100 uM concentration; Not significant
[2] = system: Rattus norvegicus; experiment: In vivo area under curve in rat plasma exposure after oral administration 50 mg/kg; assay type: ADME, organism-based; set-up: dose 50 mg/kg, route oral
Outline: (§1)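 Male Sprague–Dawley rats given a single oral dose of 50 mg/kg as a suspension in a wet granulation vehicle (povidone/lactose/polysorbate). Blood was collected by orbital sinus and terminal cardiac puncture at selected times up to 8 h. Livers were perfused intracardially with saline before sampling. Plasma and liver drug concentrations were measured by LC/MS/MS.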

[3] = target: Prothrombin (Homo sapiens) (UniProt P00734); experiment: Inhibitory activity against thrombin at 100 uM concentration; Not significant
[4] = system: Rattus norvegicus; experiment: In vivo concentration in rat liver exposure 0-8 hour after oral administration 50 mg/kg; assay type: ADME, organism-based; set-up: dose 50 mg/kg, route oral; outline: as §1
[5] = target: Chymotrypsinogen A (Bos taurus, UniProt P00766); experiment: Inhibitory activity against Chymotrypsin
Outline: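 One of a panel of 10 human serine and cysteine proteases (elastase, chymotrypsin, trypsin, kallikrein, plasmin, thrombin, Factor Xa, cathepsins B, G and L).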

[6] = target: Serine protease 1 (Homo sapiens) (UniProt P07477); experiment: Inhibitory activity against trypsin at 100 uM concentration; Not significant
[7] = In vivo concentration in rat liver exposure 8 hour after oral administration 50 mg/kg; assay type: ADME, organism-based; set-up: dose 50 mg/kg, route oral; settings: read-out: C; outline: as §1
[8] = In vivo concentration in rat plasma exposure at 8 hour after oral administration 50 mg/kg; assay type: ADME, organism-based; set-up: dose 50 mg/kg, route oral; settings: read-out: C; outline: as §1
[9] = system: Huh-7 (Homo sapiens); experiment: Cytotoxic activity in liver Huh-7 cells
[10] = Ratio of cytotoxicity (CC50) to that of replicon (IC50) was determined
Outline: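 Selectivity index: the IC50 from the XTT cytotoxicity assay in Huh-7 cells divided by the IC50 from a modified HCV subgenomic replicon assay.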

[11] = system: Rattus norvegicus; experiment: In vivo concentration in rat liver exposure 8 hour after oral administration 50 mg/kg; Below detection limit; assay type: ADME, organism-based; set-up: dose 50 mg/kg, route oral; outline: as §1
[12] = Ratio of the concentration of liver to that of IC50 replication was determined; assay type: ADME
[13] = Inhibitory activity against plasmin at 100 uM concentration; Not significant

Kallikrein-1 (Homo sapiens), sequence (P06870 25-262 limits assumed): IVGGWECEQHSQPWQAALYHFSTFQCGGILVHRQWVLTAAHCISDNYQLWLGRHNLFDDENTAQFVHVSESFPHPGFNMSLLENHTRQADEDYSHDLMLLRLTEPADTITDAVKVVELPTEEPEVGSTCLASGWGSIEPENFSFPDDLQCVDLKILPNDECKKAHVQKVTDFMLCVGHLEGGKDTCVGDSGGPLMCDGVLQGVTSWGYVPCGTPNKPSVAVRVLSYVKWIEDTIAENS
Serine protease 1 (Homo sapiens), sequence (P07477 whole entry): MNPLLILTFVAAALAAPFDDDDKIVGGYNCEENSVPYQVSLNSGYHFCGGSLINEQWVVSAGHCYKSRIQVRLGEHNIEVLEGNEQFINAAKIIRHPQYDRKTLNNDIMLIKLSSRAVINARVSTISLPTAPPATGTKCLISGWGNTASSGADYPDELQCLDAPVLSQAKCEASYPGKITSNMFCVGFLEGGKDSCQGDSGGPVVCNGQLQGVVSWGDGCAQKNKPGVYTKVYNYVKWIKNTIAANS

Structure (SMILES) | inhibition [1] | AUC [2] [µg·h/mL] | inhibition [3] | Caverage [4] | IC50 [5] [µM] | inhibition [6] | concentration at 8 h [7] [µM] | concentration at 8 h [8] [ng/mL] | C [11] | Ratio [12] | inhibition [13] | CC50 [9] [µM] | Ratio [10]
CC(C)[C@H](NC(=O)c1cnccn1)C(=O)N[C@H](C(=O)N1C[C@@H]2CCC[C@@H]2[C@H]1C(=O)N[C@@H](CC(F)F)C(=O)C(=O)N[C@@H](C)c1ccccc1)C(C)(C)C | – | – | – | – | – | – | – | – | – | – | – | > 100 | > 159
CCC(C)NC(=O)C(=O)[C@H](CC(F)F)NC(=O)[C@@H]1[C@H]2CCC[C@H]2CN1C(=O)[C@@H](NC(=O)[C@@H](NC(=O)c1cnccn1)C(C)C)C(C)(C)C (stereo partly drawn) | – | – | – | – | – | – | – | – | – | – | – | > 100 | > 38
CC(C)[C@H](NC(=O)c1cnccn1)C(=O)N[C@H](C(=O)N1C[C@@H]2CCC[C@@H]2[C@H]1C(=O)N[C@@H](CC(F)F)C(=O)C(=O)N[C@@H](C)c1ccccc1)C(C)C | – | – | – | – | – | – | – | – | – | – | – | > 100 | > 110
CC(C)[C@H](NC(=O)c1cnccn1)C(=O)N[C@H](C(=O)N1C[C@@H]2CCC[C@@H]2[C@H]1C(=O)NC(CC(F)F)C(=O)C(=O)NC1CC1)C(C)C (stereo partly drawn) | – | 0.145 | – | </- 0.88 uM | – | – | – | 20 | Below detection limit | <= 0.23 | – | > 100 | > 26
CCC[C@H](NC(=O)[C@@H]1[C@H]2CCC[C@H]2CN1C(=O)[C@@H](NC(=O)[C@@H](NC(=O)c1cnccn1)C(C)C)C(C)(C)C)C(=O)C(=O)N[C@@H](C)c1ccccc1 | inactive | – | inactive | – | – | inactive | – | – | – | – | – | – | –

Continued, in another order:

inhibition [1] | AUC [2] [µg·h/mL] | inhibition [3] | Caverage [4] | IC50 [5] [µM] | inhibition [6] | concentration at 8 h [7] [µM] | concentration at 8 h [8] [ng/mL] | C [11] | Ratio [12] | inhibition [13] | Structure (SMILES) | CC50 [9] [µM] | Ratio [10]
inactive | 25.8 | inactive | 16 µM | > 100 | inactive | 3.67 | 520 | – | – | – | CCC[C@H](NC(=O)[C@@H]1[C@H]2CCC[C@H]2CN1C(=O)[C@@H](NC(=O)[C@@H](NC(=O)c1cnccn1)C(C)C)C(C)(C)C)C(=O)C(=O)NC1CC1 | – | –
inactive | 1.88 | inactive | 3.64 µM | – | inactive | 0.67 | 40 | – | – | – | CC(C)[C@H](NC(=O)c1cnccn1)C(=O)N[C@H](C(=O)N1C[C@@H]2CCC[C@@H]2[C@H]1C(=O)N[C@@H](CC(F)F)C(=O)C(=O)NC1CC1)C(C)(C)C | – | –
inactive | 22.3 | inactive | 14 µM | > 100 | inactive | 8.68 | 920 | – | 4 | inactive | CCC[C@H](NC(=O)[C@@H]1[C@H]2CCC[C@H]2CN1C(=O)[C@@H](NC(=O)[C@@H](NC(=O)c1cnccn1)C(C)C)C(C)(C)C)C(=O)C(=O)NC(C)CC (stereo partly drawn) | > 100 | > 29
inactive | 2.86 | inactive | 6.29 µM | – | inactive | – | – | – | – | – | CCCC(NC(=O)[C@@H]1[C@H]2CCC[C@H]2CN1C(=O)[C@@H](NC(=O)[C@@H](NC(=O)c1cnccn1)C(C)C)C(C)C)C(=O)C(=O)NC1CC1 (stereo partly drawn) | – | –
